The list is not random: actives were taken first. Their share in the collection is about 4%.
ABHD5-PLIN5 inh: ABHD5-PLIN5 protein interaction inhibition; inhibition, % at 4 µM; actives 0.78% (n = 360,000); Q00G26+Q8WTS1; Split G. princeps luciferase complementation, luminescence, 4 h;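 active = inhibition above the mean inhibition across every tested compound plus 3 SD, cut at about 22% in these data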
Target sequence (Q00G26 whole entry, looked up): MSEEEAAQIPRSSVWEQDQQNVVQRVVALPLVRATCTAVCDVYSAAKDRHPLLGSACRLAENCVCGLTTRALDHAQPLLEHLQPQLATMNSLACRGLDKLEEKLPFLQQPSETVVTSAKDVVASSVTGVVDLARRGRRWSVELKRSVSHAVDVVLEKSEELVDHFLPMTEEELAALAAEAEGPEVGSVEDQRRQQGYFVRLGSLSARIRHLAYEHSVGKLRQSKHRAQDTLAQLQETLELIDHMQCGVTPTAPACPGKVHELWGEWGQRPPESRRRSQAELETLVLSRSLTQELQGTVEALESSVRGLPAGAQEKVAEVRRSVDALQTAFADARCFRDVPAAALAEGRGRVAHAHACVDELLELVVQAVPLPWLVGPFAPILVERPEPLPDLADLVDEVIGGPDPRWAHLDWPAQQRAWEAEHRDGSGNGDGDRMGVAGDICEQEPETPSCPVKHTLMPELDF
Target sequence (Q8WTS1 whole entry, looked up): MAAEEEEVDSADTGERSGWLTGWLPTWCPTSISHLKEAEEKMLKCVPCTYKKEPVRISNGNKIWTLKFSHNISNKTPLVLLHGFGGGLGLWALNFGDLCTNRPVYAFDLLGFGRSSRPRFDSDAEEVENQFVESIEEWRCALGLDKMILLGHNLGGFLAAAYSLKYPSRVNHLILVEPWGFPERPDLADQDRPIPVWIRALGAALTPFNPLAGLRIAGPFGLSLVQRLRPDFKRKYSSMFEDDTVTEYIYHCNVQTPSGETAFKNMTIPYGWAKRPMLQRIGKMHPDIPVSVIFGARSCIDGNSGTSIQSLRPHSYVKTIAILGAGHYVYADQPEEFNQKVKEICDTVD
UPR XBP1 act: activators of adaptive arm of unfolded protein response (XBP1); actives 0.33% (n = 330,000); activation, % at 20 µM; CHO-XBP1 luciferase reporter, IRE1-XBP1 UPR activation, luminescence; percent of tunicamycin response, DMSO as zero;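 active = versus positive control, 20 µM dose yields 30% or more activation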
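Material: CHO-XBP1 cells stably carrying IRE1-XBP1-driven luciferase reporter | Medium: F12 with 10% serum | Compound dosing: 20 µM single concentration, DMSO 1% | Incubation: Overnight seeding at 37 °C, 6 h compound treatment at 37 °C | Detection: Steady-Glo luminescence read | Read-out basis: % activation of reporter signal versus tunicamycin and DMSO controls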
Granule exo inh: blocks lytic granule exocytosis; TALL-104 LAMP-1 surface exposure, flow cytometry; cells stimulated with thapsigargin and PMA; inhibition, % at 10 µM; actives 0.66% (n = 360,000);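 active = inhibition above about 55%, limit read from the data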
UPR CHOP act: apoptotic UPR (CHOP) activation; AID 449763; CHO-CHOP luciferase reporter, luminescence; percent of tunicamycin response over DMSO baseline; activation, % at 10 µM; actives 0.34% (n = 330,000);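 active = at 10 µM dose, activation of 40% or more, normalized to positive control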
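System: CHO-CHOP luciferase reporter cell line | Buffer or medium: F12 medium containing 10% fetal bovine serum | Doses: One dose, 10 µM in 0.5% DMSO | Times: 6 h compound exposure at 37 °C after overnight seeding | Signal: Luciferase luminescence | Read-out: % activation vs tunicamycin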
Mdm2-MdmX inh: disrupts the human Mdm2-MdmX interaction | inhibition, % at 8 µM | O15151+Q00987 | actives 3% (n = 330,000) | SaOS-2 split-luciferase Mdm2/MdmX complementation, luminescence;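 active = inhibition of at least 50% at 8 µM in the primary screen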
Mdm2-MdmX conf: confirmation of human Mdm2/MdmX interaction inhibitors | shares compounds with Mdm2-MdmX inh | Mdm2-MdmX binding, luminescent assay | actives 55% (n = 10,000) | AID 489028 | inhibition, % at 8 µM; in the data active = inhibition above about 40%
Full FLuc ctr: counter-screen for Mdm2/MdmX inhibitors: full-length luciferase; shares compounds with Mdm2-MdmX inh; SaOS-2 full-length luciferase counterscreen, luminescence; inhibition, % at 8 µM; actives 77% (n = 6,200);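 active = mean inhibition at 8 µM reaching about 37%, which flags the compound as non-specific, limit read from the data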;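 note: p53-null SaOS-2 cells with luciferase driven by a doxycycline-inducible promoter; compound on cells about two nights before reading with doxycycline added after day one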
Each line names hits and unclear results; the compound was inactive in the other large screens (follow-up assays come after a bar, where shown); ! = not active in a repeat.

Cc1noc(NS(=O)(=O)c2ccc(NC(=O)CSc3nc4c(cc3C#N)CCC4)cc2)c1C	none
C/C(=N\NC(=O)COc1ccccc1-c1ccccc1)c1ccc(O)cc1O	Mdm2-MdmX inh 64.0 | Mdm2-MdmX conf 46.6 | Full FLuc ctr 37.2
CC(c1ccccc1)N1C(=O)/C(=C/c2ccncc2)SC1=S (stereo not given)	Mdm2-MdmX inh 67 | Mdm2-MdmX conf inactive
Cc1ccc(NC(=O)C(C)c2ccc(-c3ccccc3)c(F)c2)c(C)c1 (stereo not given)	none
COc1ccc(/C=N/Nc2ccc(C(=O)O)cc2)c(OC)c1OC	none
Cc1cccc(NC(=O)Nc2cccc3ccccc23)c1	none
O=C(Cc1ccc(S(=O)(=O)N2CCOCC2)s1)NCC(=O)Nc1ccccc1Br	none
O=C1[C@@H]2Cc3c([nH]c4ccccc34)C(c3cccc(Br)c3)N2C(=O)CN1C1CCN(Cc2ccccc2)CC1 (stereo not given in full)	Mdm2-MdmX inh 88.4 | Mdm2-MdmX conf inactive | Full FLuc ctr 73.3
CCOc1ccc(NC(=O)c2ccccc2O)cc1	none
COc1ccc(-n2ncc3c(N4CCN(c5cc(C)ccc5C)CC4)ncnc32)cc1	none
CCN1CCN(Cc2ccc(NC(=O)c3cc(NC(=O)c4cnnc5ccccc45)cc(OC)c3)cc2C(F)(F)F)CC1	Mdm2-MdmX inh 52.0 | Mdm2-MdmX conf inactive
Cc1ccc(OCC(=O)NNC(=O)Nc2ccc(Cl)cc2)c(Br)c1	none
O=C(Nc1ccc(F)cc1)Nc1sccc1-c1nc2ccccc2s1	Mdm2-MdmX inh 68 | Mdm2-MdmX conf inactive | Full FLuc ctr 69
COc1ccc(-n2ncc3c(N4CCCCC4)ncnc32)cc1	Mdm2-MdmX inh 87.1 | Mdm2-MdmX conf 85.7 | Full FLuc ctr 73.0
CCOc1cccc(-c2nnc3sc(-c4cc(OC)c(OC)c(OC)c4)nn23)c1	Mdm2-MdmX inh 61 | Mdm2-MdmX conf inactive
O=C(NCc1cc(C(F)(F)F)ccc1Cl)c1cccc2c1C(=O)c1ccc(-c3ccc(OC(F)(F)F)cc3)cc1S2(=O)=O	UPR XBP1 act 162, UPR CHOP act 91, Mdm2-MdmX inh 77 (no result: ABHD5-PLIN5 inh, Granule exo inh) | Mdm2-MdmX conf inactive
O=C(Cc1ccc(-n2cccc2)cc1)NCc1cccs1	Mdm2-MdmX inh 54.7 | Mdm2-MdmX conf 46.5 | Full FLuc ctr 67.3
CCC(c1nc2ccccc2[nH]1)N(Cc1cccnc1)C(=O)c1cc(-c2ccccc2)on1 (stereo not given)	none (no result: UPR XBP1 act, UPR CHOP act, Mdm2-MdmX inh)
COCCn1c(C)cc(C(=O)CSc2nnc(C)s2)c1C	Mdm2-MdmX inh 52 | Mdm2-MdmX conf 62 | Full FLuc ctr 48
COc1ccc(N2C(=O)C(CC(=O)Nc3ccccc3)N(Cc3ccc4c(c3)OCO4)C2=O)cc1 (stereo not given)	none
CCOC(=O)c1cnn(CCOC(=O)c2ccccc2F)c1NC(=O)c1ccccc1F	none
CCN(CC)CCOc1ccc(/C(=C(/Cl)c2ccccc2)c2ccccc2)cc1	ABHD5-PLIN5 inh 51!, Mdm2-MdmX inh 69 | Mdm2-MdmX conf inactive | Full FLuc ctr 76
CCCC1/C(=N/O)CC(c2ccccc2)NC1c1ccccc1 (stereo not given)	Mdm2-MdmX inh 59.2 | Mdm2-MdmX conf 62.3 | Full FLuc ctr 64.1
Cc1cc(C)cc(N(CCC#N)C(=O)COC(=O)CN2C(=O)NC(C)(C)C2=O)c1	none
O=C(NC1CCCC1)C1C(c2ccccc2)=Nc2ccccc2N1C(=O)c1cc(Cl)cc(Cl)c1 (stereo not given)	none (no result: UPR XBP1 act, UPR CHOP act, Mdm2-MdmX inh)
Cc1c(Cl)cccc1NC(=O)CNC(=O)CCS(=O)(=O)c1ccc(F)cc1	none
CCn1c(CNC(=O)c2ccccc2F)cc2ccccc21	none
CCOc1ccc(-n2c(-c3ccc(OC)cc3)c[n+]3c2CCCCC3)cc1	Mdm2-MdmX inh 56 | Mdm2-MdmX conf 47 | Full FLuc ctr 46
c1ccc(-n2ncc3c(NCc4ccc5c(c4)OCO5)ncnc32)cc1	none
Cc1cc2c(cc1C)-c1c(ssc1=Nc1ccc(S(N)(=O)=O)cc1)C(C)(C)N2	Granule exo inh 67, Mdm2-MdmX inh 62 | Mdm2-MdmX conf 40 | Full FLuc ctr 44
CCC1CCCCN1C(=O)Cn1c(C(=O)OC)cc2sc(Cl)cc21 (stereo not given)	none
O=S1(=O)CC(N2CCCCC2)CN1Cc1cn(Cc2cccc(Cl)c2)nn1 (stereo not given)	none (no result: UPR XBP1 act, UPR CHOP act, Mdm2-MdmX inh)
O=c1cc(-c2c(F)c(F)c(F)c(F)c2F)oc2ccccc12	Mdm2-MdmX inh 96 | Mdm2-MdmX conf inactive
Cc1ccnc(NC(=O)CCCc2c[nH]c3ccccc23)c1	Mdm2-MdmX inh 68 | Mdm2-MdmX conf inactive
CC1CCCCC1NC(=O)CCCCCn1c(=S)[nH]c2ccsc2c1=O (stereo not given)	none
Cc1ccc(N(C(C)C(=O)N2CCOCC2)S(C)(=O)=O)cc1C (stereo not given)	none
CC(=O)N(C)Cc1ccc(C(=O)CSc2nnc(C3CC3)n2C2CC2)cc1	none
COc1cccc(/C=N/NC(=O)c2cc(-c3ccccn3)nc3ccccc23)c1O	Mdm2-MdmX inh 76 | Mdm2-MdmX conf 60 | Full FLuc ctr 40
CCOc1ccc(NC(=O)c2cc(Cl)nc3ccccc23)cc1	Mdm2-MdmX inh 50.6 | Mdm2-MdmX conf inactive | Full FLuc ctr 62.2
C=CCN(CC(=O)NCc1ccc(OC)cc1)C(=O)c1csnn1	none
CCN(C(=O)c1ccc2c(Cl)c3c(nc2c1)CCC3)c1ccc(C)c(C)c1	Mdm2-MdmX inh 53 | Mdm2-MdmX conf 43 | Full FLuc ctr 82
Cc1noc(C)c1S(=O)(=O)N(CC(=O)NCc1ccccc1)c1ccc(C(C)C)cc1	none
Cc1ccc(Nc2nnc(SCc3nc4ccccc4c(=O)[nH]3)s2)cc1	Mdm2-MdmX inh 66 | Mdm2-MdmX conf 40 | Full FLuc ctr inactive
COc1ccc(-c2oc3ccccc3c(=O)c2OC(=O)c2ccc(C)cc2)cc1	Mdm2-MdmX inh 79 | Mdm2-MdmX conf 53 | Full FLuc ctr inactive
O=C(Nc1cccc(Oc2ccc3c(c2)C(=O)NC3=O)c1)c1ccco1	none
CCOC(=O)c1cccc(NC(=O)c2ccc(NC(=O)c3ccco3)cc2)c1	Mdm2-MdmX inh 73.0 | Mdm2-MdmX conf inactive
O=C(N[C@@H](Cc1ccccc1)C(=O)O)c1cccs1	none
C[C@@H]1CN([C@H](C)CO)C(=O)c2cc(NC(=O)Nc3ccc(C(F)(F)F)cc3)ccc2O[C@H]1CN(C)S(=O)(=O)c1ccccc1	Mdm2-MdmX inh 74 | Mdm2-MdmX conf inactive
